Data from ChEMBL document CHEMBL1122415, “Folate antagonists. 20. Synthesis and antitumor and antimalarial properties of trimetrexate and related 6-[(phenylamino)methyl]-2,4-quinazolinediamines” (1983).
Where “and” joins values, the source holds several entries; their conditions need not be identical. Equal values may be shown once.

What was measured:
Plasmodium berghei [1] = experiment: Antimalarial effect against trophozoite-induced Plasmodium berghei in mice (Mus musculus) at 20 mg/kg subcutaneous dose; format: functional
Plasmodium berghei [2] = experiment: Antimalarial effect against trophozoite-induced Plasmodium berghei in mice (Mus musculus) at 40 mg/kg subcutaneous dose; format: functional
Mus musculus [3] = experiment: Antimalarial effect against trophozoite-induced Plasmodium berghei in mice (Mus musculus) after subcutaneous administration dose of 640 mg/kg; format: functional
L1210 = experiment: Molar concentration required to reduce the number of L1210 cells by 50% after incubation for 2 days; format: functional, Mus musculus; conditions: read-out: ID50 (the source's name)
Summary of the method: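 L1210 leukemia cells in tissue culture exposed to drug for 2 days. ID50 is the molar concentration that reduces L1210 cell number by 50%. Mithramycin is the reference drug.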

Plasmodium berghei [4] = experiment: Antimalarial effect against trophozoite-induced Plasmodium berghei in mice (Mus musculus) at 320 mg/kg subcutaneous dose; format: functional
Plasmodium berghei [5] = experiment: Antimalarial effect against trophozoite-induced Plasmodium berghei in mice (Mus musculus) after subcutaneous dose of 160 mg/kg; format: functional
Plasmodium berghei [6] = experiment: Antimalarial effect against trophozoite-induced Plasmodium berghei in mice (Mus musculus) at 5 mg/kg subcutaneous dose; format: functional
Plasmodium berghei [7] = experiment: Antimalarial effect against trophozoite-induced Plasmodium berghei in mice (Mus musculus) after subcutaneous dose of 10 mg/kg; format: functional
Mus musculus [8] = organism: Mus musculus; experiment: Daily dose required for 90% parasitaemia in trophozoite induced Plasmodium berghei in 21 mice; format: functional
Summary of the method: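 Oral suppressive test in mice against a normal drug-sensitive P. berghei strain. Drug given continuously in the diet for six consecutive days, with doses as free base equivalent. SD90 is the daily dose (mg/kg) giving 90% suppression of parasitemia versus control mice, estimated graphically on semilog paper.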

Mus musculus [9] = experiment: Antimalarial effect against trophozoite-induced Plasmodium berghei in mice (Mus musculus) after subcutaneous administration dose of 2.5 mg/kg; format: functional
Mus musculus [10] = experiment: (§1) Antimalarial effect against trophozoite-induced Plasmodium berghei in mice (Mus musculus) after subcutaneous administration dose of 20 mg/kg; format: functional
Mus musculus [11] = experiment: Antimalarial effect against trophozoite-induced Plasmodium berghei in mice (Mus musculus) after subcutaneous administration dose of 10 mg/kg; format: functional; conditions: 10 mg/kg
Mus musculus [12] = experiment: as §1; format: functional; remark: listed apart in the source
Plasmodium berghei [13] = experiment: Change in mean survival time of Trophozoite-induced Plasmodium berghei infected mice (Mus musculus) after 160 mg/kg subcutaneous dose; 60 days survival; format: functional
Plasmodium berghei [14] = experiment: Antimalarial effect against trophozoite-induced Plasmodium berghei in mice (Mus musculus) at 80 mg/kg subcutaneous dose; format: functional
Mus musculus [15] = experiment: Antimalarial effect against trophozoite-induced Plasmodium berghei in mice (Mus musculus) after subcutaneous administration dose of 1.25 mg/kg; format: functional
Mus musculus [16] = experiment: Antimalarial effect against trophozoite-induced Plasmodium berghei in mice (Mus musculus) after subcutaneous administration dose of 320 mg/kg; 3 survived after 60 days of postinfection; format: functional
Mus musculus [17] = experiment: Antimalarial effect against trophozoite-induced Plasmodium berghei in mice (Mus musculus) after subcutaneous administration dose of 20 mg/kg; 2 survived after 60 days of postinfection; format: functional
Mus musculus [18] = experiment: Antimalarial effect against trophozoite-induced Plasmodium berghei in mice (Mus musculus) after subcutaneous administration dose of 80 mg/kg; 1 survived after 60 days of postinfection; format: functional
Mus musculus [19] = experiment: Antimalarial effect against trophozoite-induced Plasmodium berghei in mice (Mus musculus) after subcutaneous administration dose of 160 mg/kg; 3 survived after 60 days of postinfection; format: functional
Mus musculus [20] = experiment: Antimalarial effect against trophozoite-induced Plasmodium berghei in mice (Mus musculus) after subcutaneous administration dose of 320 mg/kg; 1 survived after 60 days of post infection
Mus musculus [21] = experiment: Antimalarial effect against trophozoite-induced Plasmodium berghei in mice (Mus musculus) after subcutaneous administration dose of 40 mg/kg; 2 survived after 60 days of postinfection; format: functional
Mus musculus [22] = experiment: Antimalarial effect against trophozoite-induced Plasmodium berghei in mice (Mus musculus) after subcutaneous administration dose of 40 mg/kg; 3 survived after 60 days of post infection; format: functional
Mus musculus [23] = experiment: Antimalarial effect against trophozoite-induced Plasmodium berghei in mice (Mus musculus) after subcutaneous administration dose of 80 mg/kg; 1 survived after 60 days; format: functional
Mus musculus [24] = experiment: Antimalarial effect against trophozoite-induced Plasmodium berghei in mice (Mus musculus) after subcutaneous administration dose of 160 mg/kg; 4 survived after 60 days; format: functional
Mus musculus [25] = experiment: Antimalarial effect against trophozoite-induced Plasmodium berghei in mice (Mus musculus) after subcutaneous after 60 days; format: functional
Mus musculus [26] = experiment: Antimalarial effect against trophozoite-induced Plasmodium berghei in mice (Mus musculus) after subcutaneous administration dose of 40 mg/kg; 1 survival after 60 days; format: functional
Mus musculus [27] = experiment: Antimalarial effect against trophozoite-induced Plasmodium berghei in mice (Mus musculus) after subcutaneous administration dose of 40 mg/kg; 1 survived after 60 days of postinfection; format: functional

SMILES	Delta MST (Plasmodium berghei [1]; 20 mg/kg)	Delta MST (Plasmodium berghei [2]; 40 mg/kg)	IC50 (L1210; Mus musculus, L1210, 48 h) [nM]	IC50 (L1210)	Delta MST (Plasmodium berghei [1]) [days]	Delta MST (Plasmodium berghei [6]) [days]	SD90 (Mus musculus [8]) [mg/kg/day]	Delta MST (Plasmodium berghei [7]) [days]	other results
Nc1nc(N)c2cc(CN(C=O)c3ccc4cc(Cl)ccc4c3)ccc2n1	0.5 days and 0.3 days	1.5 days and 0.5 days	250	150 nM	–	–	–	–	Delta MST (Mus musculus [3]): 16.9 days; Delta MST (Plasmodium berghei [4]; 320 mg/kg): 13.9 days and 13.7 days and 10.7 days; Delta MST (Plasmodium berghei [5]; 160 mg/kg): 10.9 days and 4.1 days
CC(=O)O.Cc1c(CNc2ccc(Cl)cc2)ccc2nc(N)nc(N)c12	–	–	1.9	–	20.9	8.7	0.088	–	Delta MST (Plasmodium berghei [7]; 10 mg/kg): 19.8 days and 25.9 days and 8.8 days; Delta MST (Mus musculus [9]): 0.7 days
CC(=O)O.Nc1nc(N)c2c(Cl)c(CNc3ccc(Cl)cc3)ccc2n1.O	–	–	–	–	–	–	–	–	Delta MST (Mus musculus [10]): 16.9 days and 17.4 days; Delta MST (Mus musculus [11]): 6.9 days and 6.1 days; Delta MST (Mus musculus [12]): 16.9 days; Delta MST (Mus musculus [9]): 2.7 days
CC(=O)O.COc1cc(NCc2ccc3nc(N)nc(N)c3c2)cc(OC)c1OC.O	–	0.7 days and 0.3 days	57	87 nM	0.7	–	62	0.3	Delta MST (Plasmodium berghei [4]): 7.9 days; Delta MST (Plasmodium berghei [5]; 160 mg/kg): 4.9 days and 4.5 days
CC(=O)O.Nc1nc(N)c2cc(CNc3ccc(Cl)c(C(F)(F)F)c3)ccc2n1.O.O	–	10.5 days and 4.9 days	–	–	5.1	–	–	–	Delta MST (Plasmodium berghei [7]; 10 mg/kg): 4.9 days and 2.7 days; Delta MST (Plasmodium berghei [4]): 29.9 days; Delta MST (Plasmodium berghei [13]): 23.9 days; Delta MST (Plasmodium berghei [14]; 80 mg/kg): 27.2 days and 10.3 days
CC(=O)O.Cc1c(CNc2cccc(Br)c2)ccc2nc(N)nc(N)c12.O	12.6 days and 11.2 days and 7.7 days	9.3 days and 11.2 days	4.4	3.7 nM	–	7.7	0.2	–	Delta MST (Plasmodium berghei [14]; 80 mg/kg): 21.8 days and 9.2 days; Delta MST (Mus musculus [15]): 0.5 days
CC(=O)O.Nc1nc(N)c2cc(CNc3cccc(Br)c3)ccc2n1	1.5 days and 1.8 days	–	86	71 nM	–	–	9	0.4	Delta MST (Plasmodium berghei [2]): 3.1 days; Delta MST (Plasmodium berghei [4]; 320 mg/kg): 9.2 days and 9.8 days; Delta MST (Mus musculus [16]): 9.2 days; Delta MST (Plasmodium berghei [5]): 9.2 days; Delta MST (Plasmodium berghei [14]; 80 mg/kg): 8.8 days and 10.2 days and 3.6 days
CC(=O)O.Nc1nc(N)c2cc(CNc3ccc(Cl)cc3)ccc2n1.O.O	–	–	27	35 nM	5.1	–	1.9	–	Delta MST (Plasmodium berghei [2]): 6.9 days; Delta MST (Plasmodium berghei [5]): 9.9 days; Delta MST (Plasmodium berghei [14]; 80 mg/kg): 6.9 days and 5.1 days
CC(=O)O.Cc1c(CNc2ccc(Cl)c(Cl)c2)ccc2nc(N)nc(N)c12	–	–	8.4	4.3 nM	15.9	8.6	0.33	–	Delta MST (Plasmodium berghei [2]): 29.8 days; Delta MST (Mus musculus [17]): 15.8 days; Delta MST (Mus musculus [9]; 2.5 mg/kg): 7.2 days and 4 days
CC(=O)O.Nc1nc(N)c2cc(CNc3cccc(Cl)c3)ccc2n1.O.O	0.7 days and 0.5 days	–	46	70 nM	–	–	8.5	0.3	Delta MST (Plasmodium berghei [2]): 1.7 days; Delta MST (Mus musculus [3]): 9.9 days; Delta MST (Plasmodium berghei [4]; 320 mg/kg): 20.6 days and 16.4 days and 8.7 days; Delta MST (Plasmodium berghei [14]): 3.3 days
CC(=O)O.Nc1nc(N)c2cc(CNc3ccc(Cl)c(Cl)c3)ccc2n1.O.O	–	11.2 days and 5.8 days	–	18 nM and 23 nM and 67 nM	5.8	–	0.92	1.8	Delta MST (Mus musculus [18]): 11.8 days; Delta MST (Plasmodium berghei [5]; 160 mg/kg): 18.8 days and 19.8 days; Delta MST (Mus musculus [9]; 2.5 mg/kg): 0.4 days and 0.2 days; Delta MST (Mus musculus [19]; 160 mg/kg): 11.8 days and 12.1 days
CC(=O)O.Nc1nc(N)c2c(Cl)c(CNc3ccc(Cl)c(Cl)c3)ccc2n1.O	–	–	–	–	–	4.3	–	–	Delta MST (Mus musculus [15]): 2.9 days
CC(=O)O.Nc1nc(N)c2cc(CN(N=O)c3ccc(Cl)c4ccccc34)ccc2n1	0.7 days and 0.5 days	2.9 days and 2.7 days	130	170 nM	–	–	–	0.3	Delta MST (Plasmodium berghei [4]; 320 mg/kg): 14.7 days and 14.9 days; Delta MST (Plasmodium berghei [5]; 160 mg/kg): 12.9 days and 13.1 days; Delta MST (Plasmodium berghei [14]; 80 mg/kg): 5.7 days and 5.9 days
CC(=O)O.Nc1nc(N)c2cc(CNc3ccc(Cl)c4ccccc34)ccc2n1.O	–	–	22	13 nM	–	9.9	–	–	Delta MST (Mus musculus [17]; 20 mg/kg): 11.9 days and 12.6 days and 12.9 days; Delta MST (Plasmodium berghei [7]; 10 mg/kg): 10.3 days and 10.5 days and 10.7 days; Delta MST (Mus musculus [9]): 5.5 days; Delta MST (Mus musculus [15]): 1.7 days
CC(=O)O.Nc1nc(N)c2cc(CNc3ccccc3Cl)ccc2n1.O	–	3.1 days and 1.3 days	93	68 nM	–	0.7	8	0.7	Delta MST (Mus musculus [20]): 7.9 days; Delta MST (Plasmodium berghei [4]; 320 mg/kg): 9.9 days and 8.4 days; Delta MST (Mus musculus [16]): 8.4 days; Delta MST (Plasmodium berghei [14]): 7.7 days
CC(=O)O.Nc1nc(N)c2cc(CNc3ccc4cc(Cl)ccc4c3)ccc2n1.O.O	8.3 days and 8.5 days	–	140	260 nM	–	–	–	3.3	Delta MST (Mus musculus [21]): 20.6 days and 20.7 days
Nc1nc(N)c2cc(NCc3ccc(Cl)c(Cl)c3)ccc2n1	–	7.1 days and 2.7 days	–	–	–	–	8.5	–	Delta MST (Plasmodium berghei [5]): 9.9 days; Delta MST (Plasmodium berghei [14]; 80 mg/kg): 13.1 days and 7.3 days; Delta MST (Mus musculus [19]): 9.9 days
Nc1nc(N)c2c(Cl)c(CN(C=O)c3ccc(Cl)c(Cl)c3)ccc2n1	21.9 days and 21.6 days	–	–	–	–	–	–	7.9	Delta MST (Plasmodium berghei [2]): 21.9 days; Delta MST (Mus musculus [22]): 23.9 days; Delta MST (Mus musculus [9]; 2.5 mg/kg): 4.1 days and 3.1 days; Delta MST (Plasmodium berghei [14]): 24.4 days
Nc1nc(N)c2cc(CN(N=O)c3ccc(Cl)c(C(F)(F)F)c3)ccc2n1	5.1 days and 5.3 days	10.9 days and 11.1 days	–	–	–	–	–	1.3	Delta MST (Mus musculus [18]; 80 mg/kg): 14.9 days and 15.2 days
Nc1nc(N)c2cc(CN(C=O)c3ccc(Cl)c(C(F)(F)F)c3)ccc2n1	–	1.5 days and 1.7 days	–	–	0.3	–	–	0.3	Delta MST (Mus musculus [3]): 9.9 days; Delta MST (Plasmodium berghei [4]; 320 mg/kg): 12.5 days and 12.3 days; Delta MST (Plasmodium berghei [5]; 160 mg/kg): 7.5 days and 6.3 days
Nc1nc(N)c2cc(N(Cc3ccc(Cl)c(Cl)c3)N=O)ccc2n1	–	–	–	–	–	2.9	–	–	Delta MST (Mus musculus [17]): 20.9 days; Delta MST (Plasmodium berghei [7]; 10 mg/kg): 7.5 days and 9.9 days
CC(=O)N(Cc1ccc2nc(N)nc(N)c2c1)c1ccc(Cl)c(Cl)c1	–	–	300	190 nM	1.3	–	>15.1	0.9	Delta MST (Plasmodium berghei [2]): 3.7 days; Delta MST (Plasmodium berghei [14]; 80 mg/kg): 8.3 days and 3.7 days and 4.1 days
Nc1nc(N)c2c(Cl)c(CN(N=O)c3ccc(Cl)c(Cl)c3)ccc2n1	6.1 days and 6.3 days	–	–	–	–	–	–	3.5	Delta MST (Mus musculus [23]): 13.4 days; Delta MST (Plasmodium berghei [2]): 8.1 days; Delta MST (Mus musculus [24]): 21.9 days
CC1(C)N=C(N)N=C(N)N1c1ccc(Cl)cc1.Cl [CHLORCYCLOGUANIL HYDROCHLORIDE]	–	–	–	–	7.9	–	–	4.9	Delta MST (Mus musculus [25]): 21.6 days; Delta MST (Mus musculus [26]): 13.4 days
CCc1nc(N)nc(N)c1-c1ccc(Cl)cc1 [PYRIMETHAMINE]	–	–	–	–	–	3.1	–	5.3	Delta MST (Mus musculus [27]): 7.7 days and 6.1 days; Delta MST (Mus musculus [9]): 4.7 days
